Reference: paper PMC7880896 (European journal of medicinal chemistry, 2020)
Like-named read-outs stand apart in the source and are kept apart here.

Columns and labels:
HEK293 cells = test: MTT cytotoxicity assay on HEK293 healthy cell line; type: cell-based, human
Outline: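 HEK293 cells were seeded 24 h before treatment. Compound was dissolved in DMSO (<1%) and diluted in DMEM, tested up to 100 μM. After 24 and 48 h exposure, wells were washed with D-PBS, and MTT from a 5 mg/mL stock was added for 4 h. Formazan was solubilised in DMSO and absorbance read at 540 nm. At least three independent experiments; IC50 given as mean ± SD.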

[1] = target: human adenosine A2A receptor (Homo sapiens, UniProt P29274); test: Adenosine A2A receptor radioligand binding; conditions: read-out: Inhibition of A2A receptor radioligand binding
Outline: (§1)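 Membranes came from CHO cells expressing recombinant human A1 and HEK293 cells expressing human A2A. Cells were homogenised, centrifuged at 4°C and stored in buffer with 3 U/mL adenosine deaminase. Test compound (1 μM) was incubated with A1 membranes (40 μg) plus 2 nM [3H]DPCPX, or A2A membranes (20 μg) plus 15 nM [3H]ZM241385. Incubation was 60 min, 25°C, in 50 mM Tris-HCl pH 7.4 with 10 mM MgCl2. Bound ligand was GF/B-filtered and scintillation-counted.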

U87MG cells = test: MTT antiproliferative assay on U87MG glioblastoma cells; type: cell-based, human; conditions: for viability at 10 µM: Homo sapiens, U-87 MG, read-out: % Viability U87MG, 10 μM, ± SD
U87MG cell line = conditions: read-out: IC50 on U87MG cell line; cited from earlier work
[2] = target: T1, human adenosine A1 receptor (Homo sapiens, UniProt P30542); test: Adenosine A1 receptor radioligand binding; conditions: read-out: Inhibition of A1 receptor radioligand binding
T1 sequence (P30542 1-326): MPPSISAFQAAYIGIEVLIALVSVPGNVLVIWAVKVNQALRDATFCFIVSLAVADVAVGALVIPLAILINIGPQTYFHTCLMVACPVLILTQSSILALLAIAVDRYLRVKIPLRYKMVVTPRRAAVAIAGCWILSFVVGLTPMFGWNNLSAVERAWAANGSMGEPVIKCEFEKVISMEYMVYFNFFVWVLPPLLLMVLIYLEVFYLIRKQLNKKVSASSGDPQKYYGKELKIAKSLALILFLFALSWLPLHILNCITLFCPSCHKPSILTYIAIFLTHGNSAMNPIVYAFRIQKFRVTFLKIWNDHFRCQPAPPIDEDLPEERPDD
Outline: as §1

MCF7 cells = test: MTT antiproliferative assay on MCF7 cells; type: cell-based, human; conditions: read-out: IC50 MCF7, mean ± SD
Outline: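 MCF7 cells were kept in DMEM/F-12 with 10% FBS, penicillin/streptomycin and L-glutamine, passaged every 3 days, and seeded 24 h before treatment. Compound was dissolved in DMSO (<1%) and diluted in DMEM. After 24 and 48 h exposure, cells were washed with D-PBS and given MTT from a 5 mg/mL stock for 4 h. Formazan was dissolved in DMSO and read at 540 nm. At least three independent experiments; mean ± SD.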

[3] = Homo sapiens, HEK293, read-out: IC50 HEK293

Sequence of human adenosine A2A receptor (P29274 whole entry): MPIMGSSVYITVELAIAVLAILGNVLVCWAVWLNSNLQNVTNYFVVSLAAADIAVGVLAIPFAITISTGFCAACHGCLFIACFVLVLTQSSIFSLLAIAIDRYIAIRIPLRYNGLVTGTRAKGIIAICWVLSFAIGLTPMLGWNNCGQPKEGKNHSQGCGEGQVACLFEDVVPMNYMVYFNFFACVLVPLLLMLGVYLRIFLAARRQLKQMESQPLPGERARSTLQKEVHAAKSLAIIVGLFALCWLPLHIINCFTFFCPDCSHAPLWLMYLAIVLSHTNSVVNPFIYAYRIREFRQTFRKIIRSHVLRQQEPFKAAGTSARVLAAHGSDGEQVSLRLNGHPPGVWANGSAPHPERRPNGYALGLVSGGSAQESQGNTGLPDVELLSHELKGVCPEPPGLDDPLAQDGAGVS

SMILES	IC50 (HEK293 cells; [3]) [µM]	other results
Cc1nc(-c2ccccc2)sc1C(=O)CSc1nc(-c2ccc3c(c2)OCO3)c(C#N)c(=O)[nH]1 [Compound 4h, 4-(benzo[d][1,3]dioxol-5-yl)-2-((2-(4-methyl-2-phenylthiazol-5-yl)-2-oxoethyl)thio)-6-oxo-1,6-dihydropyrimidine-5-carbonitrile]	> 100	
COc1ccc(-c2nc(SCC(=O)c3sc(-c4ccc(Cl)cc4)nc3C)nc(N)c2C#N)cc1 [Compound 5h, 4-amino-2-((2-(2-(4-chlorophenyl)-4-methylthiazol-5-yl)-2-oxoethyl)thio)-6-(4-methoxyphenyl)pyrimidine-5-carbonitrile]	> 100	inhibition at 1 µM [1]: -22%
Cc1nc(-c2ccccc2)sc1C(=O)CSc1nc(-c2ccc(Cl)cc2)c(C#N)c(=O)[nH]1 [Compound 4f, 4-(4-chlorophenyl)-2-((2-(4-methyl-2-phenylthiazol-5-yl)-2-oxoethyl)thio)-6-oxo-1,6-dihydropyrimidine-5-carbonitrile]	> 100	
COc1ccc(-c2nc(C)c(C(=O)CSc3nc(-c4cccc(Cl)c4)c(C#N)c(=O)[nH]3)s2)cc1 [Compound 4m, 4-(3-chlorophenyl)-2-((2-(2-(4-methoxyphenyl)-4-methylthiazol-5-yl)-2-oxoethyl)thio)-6-oxo-1,6-dihydropyrimidine-5-carbonitrile]	> 100	
COc1ccc(-c2nc(SCC(=O)c3sc(-c4ccc(Cl)cc4)nc3C)[nH]c(=O)c2C#N)cc1 [Compound 4s, 2-((2-(2-(4-chlorophenyl)-4-methylthiazol-5-yl)-2-oxoethyl)thio)-4-(4-methoxyphenyl)-6-oxo-1,6-dihydropyrimidine-5-carbonitrile]	> 100	
COc1ccc(-c2nc(C)c(C(=O)CSc3nc(-c4cccc(OC)c4)c(C#N)c(=O)[nH]3)s2)cc1 [Compound 4j, 4-(3-methoxyphenyl)-2-((2-(2-(4-methoxyphenyl)-4-methylthiazol-5-yl)-2-oxoethyl)thio)-6-oxo-1,6-dihydropyrimidine-5-carbonitrile]		viability at 10 µM (U87MG cells): < 70%
COc1ccc(-c2nc(SCC(=O)c3sc(-c4ccccc4)nc3C)[nH]c(=O)c2C#N)cc1OC [Compound 4d, 4-(3,4-dimethoxyphenyl)-2-((2-(4-methyl-2-phenylthiazol-5-yl)-2-oxoethyl)thio)-6-oxo-1,6-dihydropyrimidine-5-carbonitrile]		viability at 10 µM (U87MG cells): < 70%
COc1ccc(-c2nc(C)c(C(=O)CSc3nc(-c4ccc5c(c4)OCO5)c(C#N)c(=O)[nH]3)s2)cc1 [Compound 4p, 4-(benzo[d][1,3]dioxol-5-yl)-2-((2-(2-(4-methoxyphenyl)-4-methylthiazol-5-yl)-2-oxoethyl)thio)-6-oxo-1,6-dihydropyrimidine-5-carbonitrile]	> 100	
Cn1nnc2c(C(N)=O)ncn2c1=O [temozolomide]		IC50 (U87MG cell line): 130 to 171 µM
Cc1nc(-c2ccccc2)sc1C(=O)CSc1nc(-c2cccc(Cl)c2)c(C#N)c(=O)[nH]1 [Compound 4e, 4-(3-chlorophenyl)-2-((2-(4-methyl-2-phenylthiazol-5-yl)-2-oxoethyl)thio)-6-oxo-1,6-dihydropyrimidine-5-carbonitrile]	> 100	
COc1ccc(-c2nc(SCC(=O)c3sc(-c4ccc(Cl)cc4)nc3C)[nH]c(=O)c2C#N)cc1OC [Compound 4t, 2-((2-(2-(4-chlorophenyl)-4-methylthiazol-5-yl)-2-oxoethyl)thio)-4-(3,4-dimethoxyphenyl)-6-oxo-1,6-dihydropyrimidine-5-carbonitrile]	> 100	
COc1ccc(-c2nc(C)c(C(=O)CSc3nc(N)c(C#N)c(-c4ccccc4)n3)s2)cc1 [Compound 5d, 4-amino-2-((2-(2-(4-methoxyphenyl)-4-methylthiazol-5-yl)-2-oxoethyl)thio)-6-phenylpyrimidine-5-carbonitrile]	> 100	
COc1ccc(-c2nc(C)c(C(=O)CSc3nc(-c4ccc(OC)c(OC)c4)c(C#N)c(=O)[nH]3)s2)cc1 [Compound 4l, 4-(3,4-dimethoxyphenyl)-2-((2-(2-(4-methoxyphenyl)-4-methylthiazol-5-yl)-2-oxoethyl)thio)-6-oxo-1,6-dihydropyrimidine-5-carbonitrile]		viability at 10 µM (U87MG cells): < 70%
COc1ccc(-c2nc(C)c(C(=O)CSc3nc(N)c(C#N)c(-c4ccc(OC)cc4)n3)s2)cc1 [Compound 5e, 4-amino-6-(4-methoxyphenyl)-2-((2-(2-(4-methoxyphenyl)-4-methylthiazol-5-yl)-2-oxoethyl)thio)pyrimidine-5-carbonitrile]	> 100	inhibition at 1 µM [1]: -18%; cytotoxic effect on HEK293 (in words) (HEK293 cells; healthy cell line): no cytotoxic effect even at high concentrations
COc1ccc(-c2nc(SCC(=O)c3sc(-c4ccccc4)nc3C)nc(N)c2C#N)cc1 [Compound 5b, 4-amino-6-(4-methoxyphenyl)-2-((2-(4-methyl-2-phenylthiazol-5-yl)-2-oxoethyl)thio)pyrimidine-5-carbonitrile]	> 100	
Cc1nc(-c2ccccc2)sc1C(=O)CSc1nc(N)c(C#N)c(-c2ccc(Cl)cc2)n1 [Compound 5c, 4-amino-6-(4-chlorophenyl)-2-((2-(4-methyl-2-phenylthiazol-5-yl)-2-oxoethyl)thio)pyrimidine-5-carbonitrile]	> 100	inhibition at 1 µM [2]: -23%
N.N.[Cl][Pt][Cl] [cisplatin, reference compound]		IC50 (MCF7 cells): 2510 ± 290 nM; IC50 (U87MG cells; read-out: IC50 U87MG, MTT, mean ± SD): 1670 ± 40 nM; IC50 (HEK293 cells; read-out: IC50 HEK293, MTT, mean ± SD, ND = viability higher than 50% at 100 μM): 8.44 ± 0.86 µM
COc1ccc(-c2nc(C)c(C(=O)CSc3nc(-c4ccc(OC)cc4)c(C#N)c(=O)[nH]3)s2)cc1 [Compound 4k, 4-(4-methoxyphenyl)-2-((2-(2-(4-methoxyphenyl)-4-methylthiazol-5-yl)-2-oxoethyl)thio)-6-oxo-1,6-dihydropyrimidine-5-carbonitrile]	> 100	
COc1ccc(-c2nc(C)c(C(=O)CSc3nc(-c4ccccc4)c(C#N)c(=O)[nH]3)s2)cc1 [Compound 4i, 2-((2-(2-(4-methoxyphenyl)-4-methylthiazol-5-yl)-2-oxoethyl)thio)-6-oxo-4-phenyl-1,6-dihydropyrimidine-5-carbonitrile]	> 100	
Cc1nc(-c2ccc(Cl)cc2)sc1C(=O)CSc1nc(-c2ccccc2)c(C#N)c(=O)[nH]1 [Compound 4q, 2-((2-(2-(4-chlorophenyl)-4-methylthiazol-5-yl)-2-oxoethyl)thio)-6-oxo-4-phenyl-1,6-dihydropyrimidine-5-carbonitrile]	> 100	
Cc1nc(-c2ccc(Cl)cc2)sc1C(=O)CSc1nc(N)c(C#N)c(-c2ccccc2)n1 [Compound 5g, 4-amino-2-((2-(2-(4-chlorophenyl)-4-methylthiazol-5-yl)-2-oxoethyl)thio)-6-phenylpyrimidine-5-carbonitrile]	> 100	
